Laboratory results as given in ChEMBL document CHEMBL1124808, “The synthesis and antiallergy activity of 1-(aryloxy)-4-(4-arylpiperazinyl)-2-butanol derivatives” (1990).

Assays:
[1] = system: Rattus norvegicus; experiment: Percent change in volume of foot edema of test compound to that of positive control was determined at a dose of 31.6 mg/kg in rat; -41/-61; type: functional
[2] = system: Rattus norvegicus; experiment: Percent change in volume of foot edema of test compound to that of positive control was determined at a dose of 31.6 mg/kg in rat; -26/-74; type: functional
[3] = system: Rattus norvegicus; experiment: Percent change in volume of foot edema of test compound to that of positive control was determined at a dose of 10 mg/kg in rat; -46/-83; type: functional
[4] = system: Rattus norvegicus; experiment: Percent change in volume of foot edema of test compound to that of positive control was determined at a dose of 3.16 mg/kg in rat; -32/-78; type: functional
[5] = system: Rattus norvegicus; experiment: Percent change in volume of foot edema of test compound to that of positive control was determined at a dose of 31.6 mg/kg in rat; -90/-83; type: functional
[6] = system: Rattus norvegicus; experiment: Percent change in volume of foot edema of test compound to that of positive control was determined at a dose of 10 mg/kg in rat; -15/-73; type: functional
[7] = system: Rattus norvegicus; experiment: Percent change in volume of foot edema of test compound to that of positive control was determined at a dose of 31.6 mg/kg in rat; -64/-73; type: functional
[8] = system: Rattus norvegicus; experiment: Percent change in volume of foot edema of test compound to that of positive control was determined at a dose of 31.6 mg/kg in rat; -25/-93
[9] = system: Rattus norvegicus; experiment: Percent change in volume of foot edema of test compound to that of positive control was determined at a dose of 10 mg/kg in rat; -39/-72; type: functional
[10] = system: Rattus norvegicus; experiment: Percent change in volume of foot edema of test compound to that of positive control was determined at a dose of 31.6 mg/kg in rat; -57/-83; type: functional
[11] = system: Rattus norvegicus; experiment: Percent change in volume of foot edema of test compound to that of positive control was determined at a dose of 10 mg/kg in rat; -41/-59; type: functional
[12] = system: Rattus norvegicus; experiment: Percent change in volume of foot edema of test compound to that of positive control was determined at a dose of 31.6 mg/kg in rat; -77/-67; type: functional
[13] = system: Rattus norvegicus; experiment: Percent change in volume of foot edema of test compound to that of positive control was determined at a dose of 31.6 mg/kg in rat; -42/-81; type: functional
[14] = organism: Cavia porcellus; experiment: Dose that protects 50% of guinea pig from collapse was determined in guinea pig anaphylaxis assay; type: functional; details: read-out: PD50
Procedure, shortened: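 Guinea pigs dosed by gavage (10 mL/kg) with compound in 0.5% Tween 80/water; reference theophylline 100 mg/kg po. At 1–24 h, exposed in chamber to aerosolized 1% (w/v) egg albumin at 10 L air/min for up to 5 min; protected if no collapse within 5 min. PD50 by Litchfield and Wilcoxon.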

[15] = system: Rattus norvegicus; experiment: Percent change in volume of foot edema of test compound to that of positive control was determined at a dose of 10 mg/kg in rat; -73/-59; type: functional
[16] = system: Rattus norvegicus; experiment: Percent change in volume of foot edema of test compound to that of positive control was determined at a dose of 3.16 mg/kg in rat; -8/-67; type: functional
[17] = system: Rattus norvegicus; experiment: Percent change in volume of foot edema of test compound to that of positive control was determined at a dose of 31.6 mg/kg in rat; -87/-67; type: functional
[18] = system: Rattus norvegicus; experiment: Percent change in volume of foot edema of test compound to that of positive control was determined at a dose of 10 mg/kg in rat; -54/-72; type: functional
[19] = system: Rattus norvegicus; experiment: Oral Antiallergic activity in the passive foot anaphylaxis (PFA) assay of various amines at the dose of 3.16 mg/kg; -4/-78; type: functional
[20] = system: Rattus norvegicus; experiment: Percent change in volume of foot edema of test compound to that of positive control was determined at a dose of 31.6 mg/kg in rat; -60/-74; type: functional
[21] = system: Rattus norvegicus; experiment: Percent change in volume of foot edema of test compound to that of positive control was determined at a dose of 10 mg/kg in rat; -36/-88; type: functional
[22] = system: Rattus norvegicus; experiment: Percent change in volume of foot edema of test compound to that of positive control was determined at a dose of 31.6 mg/kg in rat; -79/-81; type: functional
[23] = system: Rattus norvegicus; experiment: Percent change in volume of foot edema of test compound to that of positive control was determined at a dose of 10 mg/kg in rat; -40/-81; type: functional
[24] = system: Rattus norvegicus; experiment: Percent change in volume of foot edema of test compound to that of positive control was determined at a dose of 10 mg/kg in rat; -49/-81; type: functional
[25] = system: Rattus norvegicus; experiment: Percent change in volume of foot edema of test compound to that of positive control was determined at a dose of 3.16 mg/kg in rat; -20/-78; type: functional
[26] = system: Rattus norvegicus; experiment: Percent change in volume of foot edema of test compound to that of positive control was determined at a dose of 31.6 mg/kg in rat; -56/-65; type: functional
[27] = system: Rattus norvegicus; experiment: Percent change in volume of foot edema of test compound to that of positive control was determined at a dose of 31.6 mg/kg in rat; -27/-65; type: functional
[28] = system: Rattus norvegicus; experiment: Percent change in volume of foot edema of test compound to that of positive control was determined at a dose of 10 mg/kg in rat; -38/-88; type: functional
[29] = system: Rattus norvegicus; experiment: Percent change in volume of foot edema of test compound to that of positive control was determined at a dose of 31.6 mg/kg in rat; -87/-83; type: functional
[30] = system: Rattus norvegicus; experiment: Percent change in volume of foot edema of test compound to that of positive control was determined at a dose of 10 mg/kg in rat; -43/-77; type: functional
[31] = system: Rattus norvegicus; experiment: Percent change in volume of foot edema of test compound to that of positive control was determined at a dose of 31.6 mg/kg in rat; -65/-78; type: functional

CN(CCC(O)COc1ccccc1)CCN(C)c1ccccc1.O=C(O)C(=O)O (configuration not stated) gave a PFA [1] of -41.
Compound COc1cc(N2CCN(CCC(O)COc3ccccc3)CC2)cc(OC)c1OC.O=C(O)C(=O)O (configuration not stated) has a PFA [2] of -26.
Compound Cl.NC(=O)c1ccc(OCC(O)CCN2CCN(c3ccccc3)CC2)cc1 (configuration not stated) has a PFA [3] of -46, a PFA [4] of -32 and a PFA [5] of -90.
With Cl.Cl.N#Cc1ccc(OCC(O)CCN2CCN(c3ccccc3)CC2)cc1 (configuration not stated) the PFA [6] was -15 and the PFA [7] was -64.
For CC(=O)c1ccc(OCC(O)CCN2CCN(c3ccccc3)CC2)cc1.Cl.Cl (configuration not stated), the PFA [8] was -25.
CC(C)(C)c1ccc(OCC(O)CCN2CCN(c3ccccc3)CC2)cc1.Cl (configuration not stated) was tested, and the PFA [9] was -39 and the PFA [10] was -57.
Cc1ccc(N2CCN(CCC(O)COc3ccc(F)cc3)CC2)cc1.Cl.Cl (configuration not stated) gave a PFA [11] of -41 and a PFA [12] of -77.
O=C(O)/C=C\C(=O)O.c1ccc(OCCCCN2CCN(c3ccccc3)CC2)cc1 gave a PFA [13] of -42.
Work on Cl.OC(CCN1CCN(c2ccc(Cl)cc2)CC1)COc1ccc(F)cc1 (configuration not stated) yielded an ED50 [14] of 7.85 mg/kg, a PFA [15] of -73 and a PFA [16] of -8. The PFA [17] was -87.
Cc1ccc(N2CCN(CCC(O)COc3ccc(Cl)cc3)CC2)cc1.Cl (configuration not stated) gave a PFA [18] of -54, a PFA [19] of -4 and a PFA [20] of -60.
Cc1cc(OCC(O)CCN2CCN(c3ccccn3)CC2)ccc1Cl.Cl.Cl (configuration not stated) gave a PFA [21] of -36 and a PFA [22] of -79.
COc1ccc(N2CCN(CCC(O)COc3ccc(Cl)cc3)CC2)cc1.Cl.Cl (configuration not stated) gave a PFA [23] of -40 and a PFA [22] of -79.
With OC(CCN1CCN(c2ccccc2)CC1)COc1ccc(Br)cc1 (configuration not stated) the PFA [24] was -49, the PFA [25] was -20 and the PFA [26] was -56.
Compound OC(CCN1CCN(c2ccccc2Cl)CC1)COc1ccccc1 (configuration not stated) has a PFA [27] of -27.
With CC(=O)c1ccc(N2CCN(CCC(O)COc3ccc(F)cc3)CC2)cc1 (configuration not stated) the PFA [28] was -38 and the PFA [29] was -87.
In the case of OC(CCN1CCN(c2ccc(Cl)cc2)CC1)COc1ccccc1 (configuration not stated), the PFA [30] is reported as -43 and the PFA [31] is reported as -65.
